Active and inactive are the calls of the source. The rule behind the calls is not given here.
Legend:
Type in all cases: functional, cell-based
Settings in all cases: time <= 14.0 day
KMS-12-PE = assay: Antiproliferative activity against human KMS-12-PE cells treated upto 14 days with replacement of fresh medium containing drug every 3 to 4 days by cell counting kit-8 method
In short: (§1)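 Screen of histone methylation modifier inhibitors in 6-well plates at 3 × 10^4 to 1 × 10^5 cells/well. Drug at 1 μM or DMSO for up to 14 days, with medium and drug refreshed every 3-4 days. CCK-8 read on days 3-4 and 11-14. Values normalized to DMSO; mean of 5 replications ± SEM; unpaired two-sided t-test.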

KMS-12-BM = assay: Antiproliferative activity against human KMS-12-BM cells treated upto 14 days with replacement of fresh medium containing drug every 3 to 4 days by cell counting kit-8 method
In short: (§2)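 Screen of histone methylation modifier inhibitors: myeloma cells seeded at 3 × 10^4 to 1 × 10^5 cells/well, exposed to 1 μM inhibitor or DMSO for up to 14 days. Viability read by CCK-8 absorbance at early (days 3-4) and late (days 11-14) time points, normalized to DMSO; means of 5 replications, SEM, unpaired two-sided t-test.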

MM1.S = assay: Antiproliferative activity against human MM1.S cells treated upto 14 days with replacement of fresh medium containing drug every 3 to 4 days by cell counting kit-8 method; in short: as §2
U-266 = assay: Antiproliferative activity against human […] cells treated upto 14 days with replacement of fresh medium containing drug every 3 to 4 days by cell counting kit-8 method; in short: as §1
RPMI-8226 = assay: Antiproliferative activity against human RPMI-8226 cells treated upto 14 days with replacement of fresh medium containing drug every 3 to 4 days by cell counting kit-8 method; in short: as §1

Structure (SMILES): CC[C@H](C)n1cc(C)c2c(C(=O)NCc3c(C)cc(C)[nH]c3=O)cc(-c3ccc(N4CCNCC4)nc3)cc21
- Activity (KMS-12-PE): inactive

Structure (SMILES): N[C@@H]1C[C@H]1c1cc(F)cc(F)c1OCc1ccccc1
- Activity (KMS-12-BM): inactive
- Activity (MM1.S): inactive

Structure (SMILES): COc1cc2c(NC3CCN(C(C)C)CC3)nc(C3CCCCC3)nc2cc1OCCCN1CCCC1
- Activity (KMS-12-PE): inactive

Structure (SMILES): O=C(O)c1ccc(CN2CCC(CN[C@@H]3C[C@H]3c3ccccc3)CC2)cc1
- Activity (U-266): inactive
- Activity (RPMI-8226): inactive

Reference: ChEMBL document CHEMBL5712901, “DOT1L inhibition blocks multiple myeloma cell proliferation by suppressing IRF4-MYC signaling” (2019)
